Experimental data collected from several papers.
Compare with care: the assays were run in different laboratories. ≈ marks a conversion by molar mass, not a printed value.
Organism: Candida albicans

`CCS(=O)(=O)Oc1ccc(C=NNC(=O)CSc2nc3c(C)cccc3c(=O)n2-c2ccccc2)cc1OC` has an inhibition zone of 3 mm (microbial growth, well diffusion; 20 µg/mL).
`Cc1ccc(-c2cc(-c3ccc(OCc4ccccc4)cc3)nc3c(N=Nc4ccc(F)cc4)c(N)nn23)cc1` has an MFC of 125 mg/L (≈ 236 µM) (microbial killing, broth dilution; ATCC10231).
`C[C@@H]1[C@H](O)[C@@H](C)/C=C/C=C/C=C/C=C/C=C/C=C/C=C/[C@H](O[C@@H]2O[C@H](C)[C@@H](O)[C@H](N)[C@@H]2O)C[C@@H]2O[C@](O)(C[C@@H](O)C[C@@H](O)[C@H](O)CC[C@@H](O)C[C@@H](O)CC(=O)O[C@H]1C)C[C@H](O)[C@H]2C(=O)O` gave an inhibition zone of 4 mm (microbial growth, well diffusion; 20 µg/mL).
For `C[C@@H]1[C@H](O)[C@@H](C)/C=C/C=C/C=C/C=C/C=C/C=C/C=C/[C@H](O[C@@H]2O[C@H](C)[C@@H](O)[C@H](N)[C@@H]2O)C[C@@H]2O[C@](O)(C[C@@H](O)C[C@@H](O)[C@H](O)CC[C@@H](O)C[C@@H](O)CC(=O)O[C@H]1C)C[C@H](O)[C@H]2C(=O)O`, the MIC was less than 0.25 µM (microbial growth, broth dilution; SP3876; 48 h).
The MIC90 of `C[C@@H]1[C@H](O)[C@@H](C)/C=C/C=C/C=C/C=C/C=C/C=C/C=C/[C@H](O[C@@H]2O[C@H](C)[C@@H](O)[C@H](N)[C@@H]2O)C[C@@H]2O[C@](O)(C[C@@H](O)C[C@@H](O)[C@H](O)CC[C@@H](O)C[C@@H](O)CC(=O)O[C@H]1C)C[C@H](O)[C@H]2C(=O)O` is reported as 0.84 µM (≈ 0.776 µg/mL) (microbial growth, broth dilution).
`CCCS(=O)(=O)Oc1ccc(C=NNC(=O)CSc2nc3c(C)cccc3c(=O)n2-c2ccccc2)cc1OC` has an inhibition zone of 4 mm (microbial growth, well diffusion; 20 µg/mL).
For `C#CCOC(=O)ON=C1C=CC(=C(C#N)c2ccccc2)C=C1`, the MFC was 8 mg/L (≈ 26.3 µM) (microbial killing, broth dilution; ATCC10231; 48 h).
The MFC of `Cc1ccc(N=Nc2c(N)nn3c(-c4ccc(Cl)cc4Cl)cc(-c4ccc(OCc5ccccc5)cc4)nc23)cc1` is reported as 62.5 mg/L (≈ 108 µM) (microbial killing, broth dilution; ATCC10231).
For `CCS(=O)(=O)Oc1cc(C=NNC(=O)CSc2nc3c(C)cccc3c(=O)n2-c2ccccc2)ccc1OC`, the inhibition zone was 4 mm (microbial growth, well diffusion; 20 µg/mL).
`COc1ccc(N=Nc2c(N)nn3c(-c4ccco4)cc(-c4ccc(OCc5ccccc5)cc4)nc23)cc1` gave an MFC of 62.5 mg/L (≈ 121 µM) (microbial killing, broth dilution; ATCC10231).
For `CC(=O)N1CCN(c2ccc(OCC3COC(Cn4ccnc4)(c4ccc(Cl)cc4Cl)O3)cc2)CC1` (centres unmarked), the MIC was 1 µM (microbial growth, broth dilution; 17546; 48 h).
With `CCCCCCCCCCCC(=O)ON=C1C=CC(=C(C#N)c2ccccc2)C=C1` the MFC was 512 mg/L (≈ 1270 µM) (microbial killing, broth dilution; ATCC10231; 48 h).
`CC(=O)N1CCN(c2ccc(OCC3COC(Cn4ccnc4)(c4ccc(Cl)cc4Cl)O3)cc2)CC1` (centres unmarked) has an MFC of 31.3 mg/L (≈ 58.9 µM) (microbial killing, broth dilution; ATCC10231).
`OC(Cn1cncn1)(Cn1cncn1)c1ccc(F)cc1F` has an MIC of 4 µM (microbial growth, broth dilution; CGMCC2; 48 h).
`C=CC(=O)ON=C1C=CC(=C(C#N)c2ccccc2)C=C1` gave an MFC of 4 mg/L (≈ 14.5 µM) (microbial killing, broth dilution; ATCC10231; 48 h).
With `Cc1ccc(N=Nc2c(N)nn3c(-c4ccco4)cc(-c4ccc(OCc5ccccc5)cc4)nc23)cc1` the MFC was 125 mg/L (≈ 250 µM) (microbial killing, broth dilution; ATCC10231).
With `COc1cc(C=NNC(=O)CSc2nc3c(C)cccc3c(=O)n2-c2ccccc2)ccc1OS(C)(=O)=O` the inhibition zone was 3 mm (microbial growth, well diffusion; 20 µg/mL).
`OC(Cn1cncn1)(Cn1cncn1)c1ccc(F)cc1F` has an MIC of 2 mg/L (microbial growth, broth dilution; SN152; 24 h).
With `CS(=O)(=O)Oc1ccc(C=NNC(=O)CSc2nc3ccc(Cl)cc3c(=O)n2-c2ccccc2)cc1` the inhibition zone was 2 mm (microbial growth, well diffusion; 20 µg/mL).
`OC(Cn1cncn1)(Cn1cncn1)c1ccc(F)cc1F` has an IC50 of 1 mg/L (≈ 3.27 µM) (microbial growth).
